{
  "source": "ChEMBL document CHEMBL4689842",
  "about": "“EUbOPEN Chemogenomics Library wave 1” (2021)",
  "test_system": "U2OS",
  "assay": "Multiplex assay against U2OS",
  "type": "toxicity, cell-based",
  "settings": "human",
  "outline": "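Live cells were stained at seeding with Hoechst33342, BioTracker Green Microtubule Cytoskeleton Dye, MitoTracker Red and Annexin V Alexa Fluor 680, then imaged on a CQ1 microscope at 37°C and 5% CO2 after compound addition. CellPathfinder machine-learning gating split cells into Hoechst high-intensity objects or normal cells. Normal cells were split into healthy, pyknosed or fragmented nuclei, and pyknosed cells into mitotic or apoptotic. Tubulin, mitochondrial-mass and membrane-permeability phenotypes are per cents of healthy-nucleus cells.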",
  "key": {"[1]": {"settings": "12 h, 1 µM, compound concentration 1 uM, replicate 1"}, "[2]": {"settings": "12 h, 1 µM, compound concentration 1 uM, replicate 2"}, "[3]": {"settings": "12 h, 10 µM, compound concentration 10 uM, replicate 1"}, "[4]": {"settings": "12 h, 10 µM, compound concentration 10 uM, replicate 2"}, "[5]": {"settings": "24 h, 1 µM, compound concentration 1 uM, replicate 1"}, "[6]": {"settings": "24 h, 1 µM, compound concentration 1 uM, replicate 2"}, "[7]": {"settings": "24 h, 10 µM, compound concentration 10 uM, replicate 1"}, "[8]": {"settings": "24 h, 10 µM, compound concentration 10 uM, replicate 2"}},
  "note": "Where “and” joins values, the source holds several entries; their conditions need not be identical. Equal values may be shown once.",
  "data": [
    {"smiles": "CC[C@@]1(O)C(=O)OCc2c1cc1n(c2=O)Cc2cc3ccccc3nc2-1", "note": "[CAMPTOTHECIN]", "values": [
      {"measurement": "Population Healthy Nuclei (%)", "setting": "[1]", "value": "34% and 42% and 78%"},
      {"measurement": "Population Membrane Permeable-Phenotype (%)", "setting": "[1]", "value": "11% and 13% and 14%"},
      {"measurement": "Population Mitochondria Different-Phenotype (%)", "setting": "[1]", "value": "25% and 31% and 35%"},
      {"measurement": "Population Normal (%)", "setting": "[1]", "value": "48% and 90%"},
      {"measurement": "Population Pyknosed Nuclei (%)", "setting": "[1]", "value": "13% and 7%"},
      {"measurement": "Population Tubulin-Different-Phenotype (%)", "setting": "[1]", "value": "20% and 33%"},
      {"measurement": "Population Apoptotic (%)", "setting": "[2]", "value": "22% and 36% and 16%"},
      {"measurement": "Population Fragmented Nuclei (%)", "setting": "[2]", "value": "62% and 59% and 26%"},
      {"measurement": "Population Healthy Nuclei (%)", "setting": "[2]", "value": "25% and 24% and 65%"},
      {"measurement": "Population Hoechst High Intensity Objects (%)", "setting": "[2]", "value": "62% and 50% and 28%"},
      {"measurement": "Population Membrane Permeable-Phenotype (%)", "setting": "[2]", "value": "10% and 9%"},
      {"measurement": "Population Mitochondria Different-Phenotype (%)", "setting": "[2]", "value": "45% and 38% and 22%"},
      {"measurement": "Population Mitotic Cells (%)", "setting": "[2]", "value": "77% and 64% and 83%"},
      {"measurement": "Population Normal (%)", "setting": "[2]", "value": "37% and 49% and 71%"},
      {"measurement": "Population Pyknosed Nuclei (%)", "setting": "[2]", "value": "12% and 15%"},
      {"measurement": "Population Apoptotic (%)", "setting": "[3]", "value": 47, "unit": "%"},
      {"measurement": "Population Fragmented Nuclei (%)", "setting": "[3]", "value": 13, "unit": "%"},
      {"measurement": "Population Healthy Nuclei (%)", "setting": "[3]", "value": 74, "unit": "%"},
      {"measurement": "Population Hoechst High Intensity Objects (%)", "setting": "[3]", "value": 6, "unit": "%"},
      {"measurement": "Population Membrane Permeable-Phenotype (%)", "setting": "[3]", "value": 16, "unit": "%"},
      {"measurement": "Population Mitochondria Different-Phenotype (%)", "setting": "[3]", "value": 24, "unit": "%"},
      {"measurement": "Population Mitotic Cells (%)", "setting": "[3]", "value": 52, "unit": "%"},
      {"measurement": "Population Normal (%)", "setting": "[3]", "value": 93, "unit": "%"},
      {"measurement": "Population Pyknosed Nuclei (%)", "setting": "[3]", "value": 11, "unit": "%"},
      {"measurement": "Population Tubulin-Different-Phenotype (%)", "setting": "[3]", "value": 31, "unit": "%"},
      {"measurement": "Total Cell Count", "setting": "[3]", "value": 161},
      {"measurement": "Population Apoptotic (%)", "setting": "[4]", "value": 18, "unit": "%"},
      {"measurement": "Population Fragmented Nuclei (%)", "setting": "[4]", "value": 20, "unit": "%"},
      {"measurement": "Population Healthy Nuclei (%)", "setting": "[4]", "value": 68, "unit": "%"},
      {"measurement": "Population Hoechst High Intensity Objects (%)", "setting": "[4]", "value": 19, "unit": "%"},
      {"measurement": "Population Membrane Permeable-Phenotype (%)", "setting": "[4]", "value": 13, "unit": "%"},
      {"measurement": "Population Mitochondria Different-Phenotype (%)", "setting": "[4]", "value": 32, "unit": "%"},
      {"measurement": "Population Mitotic Cells (%)", "setting": "[4]", "value": 81, "unit": "%"},
      {"measurement": "Population Normal (%)", "setting": "[4]", "value": 80, "unit": "%"},
      {"measurement": "Population Pyknosed Nuclei (%)", "setting": "[4]", "value": 10, "unit": "%"},
      {"measurement": "Population Tubulin-Different-Phenotype (%)", "setting": "[4]", "value": 38, "unit": "%"},
      {"measurement": "Total Cell Count", "setting": "[4]", "value": 131},
      {"measurement": "Population Apoptotic (%)", "setting": "[5]", "value": "63% and 75% and 77%"},
      {"measurement": "Population Healthy Nuclei (%)", "setting": "[5]", "value": "26% and 28% and 72%"},
      {"measurement": "Population Membrane Permeable-Phenotype (%)", "setting": "[5]", "value": "36% and 32% and 15%"},
      {"measurement": "Population Mitochondria Different-Phenotype (%)", "setting": "[5]", "value": "58% and 57% and 35%"},
      {"measurement": "Population Mitotic Cells (%)", "setting": "[5]", "value": "36% and 24% and 22%"},
      {"measurement": "Population Normal (%)", "setting": "[5]", "value": "43% and 46% and 91%"},
      {"measurement": "Population Pyknosed Nuclei (%)", "setting": "[5]", "value": "15% and 18%"},
      {"measurement": "Population Tubulin-Different-Phenotype (%)", "setting": "[5]", "value": "38% and 42% and 40%"},
      {"measurement": "Population Apoptotic (%)", "setting": "[6]", "value": "54% and 62% and 80%"},
      {"measurement": "Population Fragmented Nuclei (%)", "setting": "[6]", "value": "63% and 22%"},
      {"measurement": "Population Hoechst High Intensity Objects (%)", "setting": "[6]", "value": "59% and 27%"},
      {"measurement": "Population Mitochondria Different-Phenotype (%)", "setting": "[6]", "value": "54% and 50% and 33%"},
      {"measurement": "Population Mitotic Cells (%)", "setting": "[6]", "value": "45% and 37% and 20%"},
      {"measurement": "Population Normal (%)", "setting": "[6]", "value": "40% and 72%"},
      {"measurement": "Population Pyknosed Nuclei (%)", "setting": "[6]", "value": "21% and 11%"},
      {"measurement": "Population Apoptotic (%)", "setting": "[7]", "value": 80, "unit": "%"},
      {"measurement": "Population Fragmented Nuclei (%)", "setting": "[7]", "value": 21, "unit": "%"},
      {"measurement": "Population Healthy Nuclei (%)", "setting": "[7]", "value": 65, "unit": "%"},
      {"measurement": "Population Hoechst High Intensity Objects (%)", "setting": "[7]", "value": 5, "unit": "%"},
      {"measurement": "Population Membrane Permeable-Phenotype (%)", "setting": "[7]", "value": 14, "unit": "%"},
      {"measurement": "Population Mitochondria Different-Phenotype (%)", "setting": "[7]", "value": 41, "unit": "%"},
      {"measurement": "Population Mitotic Cells (%)", "setting": "[7]", "value": 20, "unit": "%"},
      {"measurement": "Population Normal (%)", "setting": "[7]", "value": 94, "unit": "%"},
      {"measurement": "Population Pyknosed Nuclei (%)", "setting": "[7]", "value": 13, "unit": "%"},
      {"measurement": "Population Tubulin-Different-Phenotype (%)", "setting": "[7]", "value": 37, "unit": "%"},
      {"measurement": "Total Cell Count", "setting": "[7]", "value": 157},
      {"measurement": "Population Apoptotic (%)", "setting": "[8]", "value": 90, "unit": "%"},
      {"measurement": "Population Fragmented Nuclei (%)", "setting": "[8]", "value": 25, "unit": "%"},
      {"measurement": "Population Healthy Nuclei (%)", "setting": "[8]", "value": 64, "unit": "%"},
      {"measurement": "Population Hoechst High Intensity Objects (%)", "setting": "[8]", "value": 10, "unit": "%"},
      {"measurement": "Population Membrane Permeable-Phenotype (%)", "setting": "[8]", "value": 17, "unit": "%"},
      {"measurement": "Population Mitochondria Different-Phenotype (%)", "setting": "[8]", "value": 35, "unit": "%"},
      {"measurement": "Population Mitotic Cells (%)", "setting": "[8]", "value": 9, "unit": "%"},
      {"measurement": "Population Normal (%)", "setting": "[8]", "value": 89, "unit": "%"},
      {"measurement": "Population Pyknosed Nuclei (%)", "setting": "[8]", "value": 11, "unit": "%"},
      {"measurement": "Population Tubulin-Different-Phenotype (%)", "setting": "[8]", "value": 42, "unit": "%"},
      {"measurement": "Total Cell Count", "setting": "[8]", "value": 112}
    ]}
  ]
}
